Experimental data: ChEMBL document CHEMBL1138485, “Discovery of inducible nitric oxide synthase (iNOS) inhibitor development candidate KD7332, part 1: Identification of a novel, potent, and selective series of quinolinone iNOS dimerization inhibitors that are orally active in rodent pain models” (J Med Chem, 2009)

Legend:
[1] = molecular target: Nitric oxide synthase, inducible (Homo sapiens, UniProt P35228); assay: Inhibition of human iNOS expressed in HEK293 cells assessed as NO production by transient transfection assay; format: cell-based
Nitric oxide synthase, inducible, sequence (P35228 whole entry): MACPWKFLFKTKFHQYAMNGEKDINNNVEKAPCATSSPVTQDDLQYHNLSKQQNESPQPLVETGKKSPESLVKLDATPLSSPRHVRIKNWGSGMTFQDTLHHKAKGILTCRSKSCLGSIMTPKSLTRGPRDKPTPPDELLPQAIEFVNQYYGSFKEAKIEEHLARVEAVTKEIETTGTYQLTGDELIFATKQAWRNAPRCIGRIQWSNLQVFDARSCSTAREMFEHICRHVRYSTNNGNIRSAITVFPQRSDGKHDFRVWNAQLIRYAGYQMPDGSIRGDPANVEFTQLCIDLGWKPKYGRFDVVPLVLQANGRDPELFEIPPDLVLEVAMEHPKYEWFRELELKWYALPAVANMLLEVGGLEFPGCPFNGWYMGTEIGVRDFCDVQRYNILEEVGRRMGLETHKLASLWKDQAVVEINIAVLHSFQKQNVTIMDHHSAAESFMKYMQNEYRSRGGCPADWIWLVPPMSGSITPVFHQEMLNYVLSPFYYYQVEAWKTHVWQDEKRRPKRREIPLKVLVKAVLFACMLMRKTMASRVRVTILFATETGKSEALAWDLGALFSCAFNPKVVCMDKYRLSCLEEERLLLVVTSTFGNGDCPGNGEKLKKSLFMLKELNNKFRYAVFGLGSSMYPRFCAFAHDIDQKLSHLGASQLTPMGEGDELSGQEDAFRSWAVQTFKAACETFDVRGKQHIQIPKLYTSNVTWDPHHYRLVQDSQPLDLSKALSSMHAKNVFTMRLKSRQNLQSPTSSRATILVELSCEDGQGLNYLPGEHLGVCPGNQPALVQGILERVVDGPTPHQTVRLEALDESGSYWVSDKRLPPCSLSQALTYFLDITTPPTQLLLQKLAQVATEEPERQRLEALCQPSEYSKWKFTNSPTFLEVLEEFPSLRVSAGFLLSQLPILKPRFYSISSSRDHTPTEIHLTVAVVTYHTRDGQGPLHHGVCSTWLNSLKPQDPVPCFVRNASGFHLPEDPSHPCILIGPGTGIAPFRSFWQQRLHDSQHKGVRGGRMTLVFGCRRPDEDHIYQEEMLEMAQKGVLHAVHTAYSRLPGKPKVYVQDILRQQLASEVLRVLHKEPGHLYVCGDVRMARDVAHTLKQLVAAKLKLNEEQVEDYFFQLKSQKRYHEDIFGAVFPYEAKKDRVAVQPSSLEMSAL
Procedure, shortened: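 HEK293 cells grown to ~70% confluence in DMEM/10% FBS with pen/strep. Cells transiently transfected with 10 µg human or murine iNOS plasmid (Fugene 6), 4 h at 37 °C, 10% CO2. Trypsinized, plated at 5 × 10⁵ cells/mL and dosed at once; 1400W 100 µM final as positive control. After 18 h, NO read as DAN fluorescence (10 µg/mL, 20 min RT, then NaOH). EC50 from 3 runs, 10-point curves, n = 8/point.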

[2] = molecular target: T1, Nitric oxide synthase 3 (Homo sapiens, UniProt P29474); assay: Inhibition of human eNOS expressed in HEK293 cells assessed as NO production by transient transfection assay; format: cell-based
T1 sequence (P29474 whole entry): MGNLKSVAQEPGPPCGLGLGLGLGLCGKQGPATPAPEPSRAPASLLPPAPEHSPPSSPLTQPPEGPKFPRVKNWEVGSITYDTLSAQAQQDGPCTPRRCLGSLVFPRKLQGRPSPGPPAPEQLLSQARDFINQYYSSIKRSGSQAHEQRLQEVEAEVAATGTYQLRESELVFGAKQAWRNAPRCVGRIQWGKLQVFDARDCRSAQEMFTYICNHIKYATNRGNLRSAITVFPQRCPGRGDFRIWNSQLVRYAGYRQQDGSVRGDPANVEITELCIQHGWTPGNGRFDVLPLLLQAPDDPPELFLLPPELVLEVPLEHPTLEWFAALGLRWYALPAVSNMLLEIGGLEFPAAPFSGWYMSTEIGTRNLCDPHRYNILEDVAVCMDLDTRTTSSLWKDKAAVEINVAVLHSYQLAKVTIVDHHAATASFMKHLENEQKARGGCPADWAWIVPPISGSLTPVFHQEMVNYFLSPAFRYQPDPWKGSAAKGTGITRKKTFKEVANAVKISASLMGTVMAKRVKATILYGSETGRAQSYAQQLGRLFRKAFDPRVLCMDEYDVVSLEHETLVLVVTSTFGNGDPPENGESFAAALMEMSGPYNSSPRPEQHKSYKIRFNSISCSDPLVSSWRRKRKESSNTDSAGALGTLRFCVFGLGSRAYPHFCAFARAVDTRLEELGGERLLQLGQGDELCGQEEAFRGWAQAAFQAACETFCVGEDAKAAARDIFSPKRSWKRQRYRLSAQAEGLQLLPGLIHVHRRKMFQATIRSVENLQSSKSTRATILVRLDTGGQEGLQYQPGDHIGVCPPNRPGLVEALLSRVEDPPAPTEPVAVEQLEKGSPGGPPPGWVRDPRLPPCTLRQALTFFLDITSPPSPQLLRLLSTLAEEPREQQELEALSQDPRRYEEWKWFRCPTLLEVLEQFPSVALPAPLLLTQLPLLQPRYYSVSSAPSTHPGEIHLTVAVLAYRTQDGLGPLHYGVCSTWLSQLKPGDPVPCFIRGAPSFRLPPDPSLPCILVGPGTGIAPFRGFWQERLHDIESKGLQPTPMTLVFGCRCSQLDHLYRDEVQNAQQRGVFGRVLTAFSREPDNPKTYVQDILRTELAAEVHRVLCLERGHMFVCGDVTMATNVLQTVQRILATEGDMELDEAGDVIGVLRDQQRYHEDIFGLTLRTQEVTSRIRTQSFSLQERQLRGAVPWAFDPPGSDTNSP
Procedure, shortened: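 HEK293 cells grown to ~70% confluence in DMEM/10% FBS with pen/strep, transfected with 15 µg human eNOS plasmid plus Fugene 6 (3:1 µL:µg), 4 h at 37 °C, 10% CO2. Cells replated at 5 × 10⁵/mL, compound added at once, 24 h incubation, then A23187 (83 nM final). After 18 h, NO read by DAN fluorescence.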

[3] = molecular target: Nitric oxide synthase 1 (Homo sapiens, UniProt P29475); assay: Inhibition of human nNOS expressed in HEK293 cells assessed as NO production by transient transfection assay; format: cell-based
Nitric oxide synthase 1, sequence (P29475 whole entry): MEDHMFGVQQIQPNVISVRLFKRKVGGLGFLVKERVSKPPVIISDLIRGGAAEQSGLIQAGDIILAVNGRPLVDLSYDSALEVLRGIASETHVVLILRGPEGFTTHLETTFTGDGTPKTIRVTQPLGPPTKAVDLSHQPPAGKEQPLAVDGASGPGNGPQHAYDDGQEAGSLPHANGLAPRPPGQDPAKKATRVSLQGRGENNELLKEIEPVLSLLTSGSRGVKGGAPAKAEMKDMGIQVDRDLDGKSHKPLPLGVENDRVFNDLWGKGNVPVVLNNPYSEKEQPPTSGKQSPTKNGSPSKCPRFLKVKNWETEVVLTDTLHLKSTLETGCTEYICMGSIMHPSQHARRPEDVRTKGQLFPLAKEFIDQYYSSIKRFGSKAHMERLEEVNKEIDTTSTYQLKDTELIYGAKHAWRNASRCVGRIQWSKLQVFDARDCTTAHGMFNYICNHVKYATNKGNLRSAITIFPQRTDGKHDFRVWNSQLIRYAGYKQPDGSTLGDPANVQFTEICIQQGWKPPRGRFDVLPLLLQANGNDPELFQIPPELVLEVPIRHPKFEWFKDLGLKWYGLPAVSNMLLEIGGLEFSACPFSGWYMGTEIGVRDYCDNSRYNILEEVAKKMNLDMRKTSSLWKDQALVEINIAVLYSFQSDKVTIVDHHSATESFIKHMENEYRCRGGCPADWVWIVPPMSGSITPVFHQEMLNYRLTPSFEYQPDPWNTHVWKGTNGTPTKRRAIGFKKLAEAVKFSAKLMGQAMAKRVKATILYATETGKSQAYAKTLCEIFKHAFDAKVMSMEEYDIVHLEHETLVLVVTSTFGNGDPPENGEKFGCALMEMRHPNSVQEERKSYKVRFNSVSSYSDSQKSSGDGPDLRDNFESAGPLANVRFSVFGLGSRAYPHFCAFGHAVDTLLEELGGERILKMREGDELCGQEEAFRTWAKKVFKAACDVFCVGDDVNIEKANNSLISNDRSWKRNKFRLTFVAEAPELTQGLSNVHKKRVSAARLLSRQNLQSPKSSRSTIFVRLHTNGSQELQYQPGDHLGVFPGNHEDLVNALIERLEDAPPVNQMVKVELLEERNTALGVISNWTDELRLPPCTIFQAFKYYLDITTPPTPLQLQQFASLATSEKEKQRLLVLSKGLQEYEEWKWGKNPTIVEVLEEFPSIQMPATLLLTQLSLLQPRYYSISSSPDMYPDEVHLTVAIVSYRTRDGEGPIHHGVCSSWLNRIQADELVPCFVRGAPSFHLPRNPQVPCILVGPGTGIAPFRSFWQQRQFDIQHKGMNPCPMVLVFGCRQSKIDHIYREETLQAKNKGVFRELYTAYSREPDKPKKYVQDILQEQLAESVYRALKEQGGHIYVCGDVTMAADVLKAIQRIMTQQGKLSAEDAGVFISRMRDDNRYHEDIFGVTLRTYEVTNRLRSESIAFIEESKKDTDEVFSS

[4] = test system: Mus musculus; assay: Reduction of plasma nitrate level in LPS-challenged BALB/c mouse at 30 mg/kg, po; format: functional; set-up: scale not given: the % may be the effect or the level left
Procedure, shortened: (§1)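 Male Balb/c mice were dosed by oral gavage (90% PEG/5% Tween 80/5% PVP + 90% CMC (0.5% w/v)) at t = 0 h, 30 mg/kg for single-dose lines. LPS 10 mg/kg ip in 0.9% NaCl followed immediately. At 6 h, EDTA plasma was taken for nitrate and drug levels. Nitrate reduction is relative to vehicle; ED50 came from full oral dose-response.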

[5] = Drug level in LPS-challenged BALB/c mouse plasma at 30 mg/kg, po after 6 hrs; format: ADME, organism-based; set-up: dose 30 mg/kg, route oral; procedure, shortened: as §1
[6] = molecular target: T2, Cytochrome P450 1A2 (Homo sapiens, UniProt P05177); assay: Inhibition of CYP1A2; format: ADME
T2 sequence (P05177 whole entry): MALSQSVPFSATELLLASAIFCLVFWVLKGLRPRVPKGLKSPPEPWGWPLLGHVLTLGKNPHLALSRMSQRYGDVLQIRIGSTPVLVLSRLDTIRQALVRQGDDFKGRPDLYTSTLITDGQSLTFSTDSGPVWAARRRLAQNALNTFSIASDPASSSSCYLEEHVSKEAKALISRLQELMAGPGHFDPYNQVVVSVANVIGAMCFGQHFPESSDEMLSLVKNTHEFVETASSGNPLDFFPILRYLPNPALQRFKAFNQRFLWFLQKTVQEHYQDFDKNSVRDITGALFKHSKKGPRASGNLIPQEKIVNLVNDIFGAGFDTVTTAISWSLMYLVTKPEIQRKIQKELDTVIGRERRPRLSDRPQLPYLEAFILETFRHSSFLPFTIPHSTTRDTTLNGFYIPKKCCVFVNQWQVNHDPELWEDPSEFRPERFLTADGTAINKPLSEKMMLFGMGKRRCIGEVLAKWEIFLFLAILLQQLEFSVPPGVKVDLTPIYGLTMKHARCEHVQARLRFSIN

[7] = molecular target: Cytochrome P450 3A4 (Homo sapiens, UniProt P08684); assay: Inhibition of CYP3A4; format: ADME
Cytochrome P450 3A4, sequence (P08684 whole entry): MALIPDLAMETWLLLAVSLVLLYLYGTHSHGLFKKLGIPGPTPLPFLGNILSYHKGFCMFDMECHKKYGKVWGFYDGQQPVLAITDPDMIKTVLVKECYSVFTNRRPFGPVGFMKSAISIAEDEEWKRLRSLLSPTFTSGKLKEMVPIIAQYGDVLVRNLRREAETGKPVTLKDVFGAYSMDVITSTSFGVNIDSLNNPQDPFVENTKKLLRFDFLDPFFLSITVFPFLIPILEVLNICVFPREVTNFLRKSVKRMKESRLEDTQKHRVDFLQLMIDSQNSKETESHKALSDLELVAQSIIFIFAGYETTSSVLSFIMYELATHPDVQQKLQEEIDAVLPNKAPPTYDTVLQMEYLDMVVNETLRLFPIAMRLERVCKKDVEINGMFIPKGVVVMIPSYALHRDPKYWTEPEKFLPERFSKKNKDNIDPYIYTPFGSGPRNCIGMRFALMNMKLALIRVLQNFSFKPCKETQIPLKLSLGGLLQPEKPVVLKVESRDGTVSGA

[8] = molecular target: Cytochrome P450 2D6 (Homo sapiens, UniProt P10635); assay: Inhibition of CYP2D6; format: ADME
Cytochrome P450 2D6, sequence (P10635 whole entry): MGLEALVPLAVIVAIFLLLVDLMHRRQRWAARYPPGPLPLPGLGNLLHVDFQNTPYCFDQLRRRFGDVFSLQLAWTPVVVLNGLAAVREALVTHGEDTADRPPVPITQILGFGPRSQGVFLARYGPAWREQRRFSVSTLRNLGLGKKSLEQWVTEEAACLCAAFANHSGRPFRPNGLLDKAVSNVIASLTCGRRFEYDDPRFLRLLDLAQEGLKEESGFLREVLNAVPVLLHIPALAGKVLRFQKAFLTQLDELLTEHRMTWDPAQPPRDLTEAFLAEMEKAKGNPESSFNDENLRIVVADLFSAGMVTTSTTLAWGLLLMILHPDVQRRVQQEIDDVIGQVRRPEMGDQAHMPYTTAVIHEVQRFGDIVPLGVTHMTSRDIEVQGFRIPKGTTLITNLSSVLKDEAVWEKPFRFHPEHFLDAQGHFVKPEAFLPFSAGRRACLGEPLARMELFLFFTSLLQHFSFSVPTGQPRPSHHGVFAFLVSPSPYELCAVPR

[9] = molecular target: Cytochrome P450 2C19 (Homo sapiens, UniProt P33261); assay: Inhibition of CYP2C19; format: ADME
Cytochrome P450 2C19, sequence (P33261 whole entry): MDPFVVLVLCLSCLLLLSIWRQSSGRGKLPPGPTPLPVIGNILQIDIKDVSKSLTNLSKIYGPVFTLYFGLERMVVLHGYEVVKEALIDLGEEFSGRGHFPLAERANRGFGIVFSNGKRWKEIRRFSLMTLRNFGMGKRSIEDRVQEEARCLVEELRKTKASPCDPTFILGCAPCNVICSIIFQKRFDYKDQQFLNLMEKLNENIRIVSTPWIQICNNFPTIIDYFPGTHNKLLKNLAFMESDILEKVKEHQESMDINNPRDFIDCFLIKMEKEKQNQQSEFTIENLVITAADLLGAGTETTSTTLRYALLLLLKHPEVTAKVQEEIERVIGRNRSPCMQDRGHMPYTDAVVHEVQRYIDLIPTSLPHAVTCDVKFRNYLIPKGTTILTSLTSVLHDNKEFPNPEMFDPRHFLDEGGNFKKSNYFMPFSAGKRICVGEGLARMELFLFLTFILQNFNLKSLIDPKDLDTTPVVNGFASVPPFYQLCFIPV

Row | SMILES | EC50 [1] | EC50 [2] | EC50 [3] | Activity [4] | concentration at 6 h [5] | EC50 [6] | EC50 [7] | EC50 [8] | EC50 [9]
1 | CC(C)C(=O)N(Cc1cc(=O)[nH]c2c(F)cccc12)c1cccc(Cl)c1 | 160 nM | > 100 µM | 2900 nM | 6% | 21 ng/mL | > 100 µM | 7.6 µM | > 100 µM | 42 µM
2 | CC1=C(C(=O)N(Cc2cc(=O)[nH]c3c(F)c(F)ccc23)c2cccc(Cl)c2)CNCC1 | 11 nM | 2.5 µM | 290 nM | 95% | 63 ng/mL | > 100 µM | 3.4 µM | > 100 µM | 30 µM
3 | Cc1ncsc1C(=O)N(Cc1c[n+]([O-])cc2c(F)c(F)ccc12)c1cccc(Cl)c1 | 19 nM | 34 µM | 3200 nM | 10% | 20 ng/mL | > 100 µM | 1.8 µM | > 100 µM | 93 µM
4 | Cc1ncsc1C(=O)N(Cc1cc(=O)[nH]c2c(F)cccc12)c1cccc(Cl)c1 | 11 nM | 26 µM | 2300 nM | 90% | 77 ng/mL | > 100 µM | 7 µM | > 100 µM | 13 µM
5 | Cn1cncc1C(=O)N(Cc1cc(=O)[nH]c2c(F)c(F)ccc12)c1cccc(Cl)c1 | 3 nM | 0.42 µM | 70 nM | 95% | 18 ng/mL | 95 µM | 1.4 µM | 21 µM | 11 µM
6 | Cc1ncsc1C(=O)N(Cc1cc(=O)[nH]c2c(F)c(F)ccc12)c1cccc(Cl)c1 | 2 nM | 3 µM | 120 nM | 62% | 8 ng/mL | 52 µM | 4.9 µM | > 100 µM | 19 µM
